Source: PubChem
MT stabilize HCS = microtubule stabilization, imaging screen; HeLa tubulin immunostaining HCS, 24 h; share of cells brighter than vehicle mean+2SD; % tubulin-high responders, % at 10 µM; 200,000 compounds, 0.83% hits; AID 2205;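 active = plate Z-score above 3 for both tubulin-high and condensed-nucleus cell shares, with cell loss under 80%, at 10 µM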;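 note: anti alpha tubulin signal scored within the nucleus-defined area of each cell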
ABCB1 inh = human ABCB1 inhibition, ABCG2 as counter-screen; AID 1326; P08183; CCRF-Adr cells, JC-1 efflux, flow cytometry; inhibition, % at 6.6 µM; 190,000 compounds, 0.067% hits; in the data active = inhibition above about 40%;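 note: 0% = vehicle and 100% = reference inhibitor; higher value means more JC-1 retained so stronger ABCB1 efflux block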
ABCG2 block = human ABCG2 inhibition, ABCB1 as counter-screen; Q9UNQ0; IgMXP3 cells, JC-1 efflux, flow cytometry; inhibition, % at 6.6 µM; 190,000 compounds, 0.1% hits;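 active = inhibition above 80%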;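 note: 0% = DMSO and 100% = nicardipine control wells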
Target sequence (Q9UNQ0 whole entry, looked up): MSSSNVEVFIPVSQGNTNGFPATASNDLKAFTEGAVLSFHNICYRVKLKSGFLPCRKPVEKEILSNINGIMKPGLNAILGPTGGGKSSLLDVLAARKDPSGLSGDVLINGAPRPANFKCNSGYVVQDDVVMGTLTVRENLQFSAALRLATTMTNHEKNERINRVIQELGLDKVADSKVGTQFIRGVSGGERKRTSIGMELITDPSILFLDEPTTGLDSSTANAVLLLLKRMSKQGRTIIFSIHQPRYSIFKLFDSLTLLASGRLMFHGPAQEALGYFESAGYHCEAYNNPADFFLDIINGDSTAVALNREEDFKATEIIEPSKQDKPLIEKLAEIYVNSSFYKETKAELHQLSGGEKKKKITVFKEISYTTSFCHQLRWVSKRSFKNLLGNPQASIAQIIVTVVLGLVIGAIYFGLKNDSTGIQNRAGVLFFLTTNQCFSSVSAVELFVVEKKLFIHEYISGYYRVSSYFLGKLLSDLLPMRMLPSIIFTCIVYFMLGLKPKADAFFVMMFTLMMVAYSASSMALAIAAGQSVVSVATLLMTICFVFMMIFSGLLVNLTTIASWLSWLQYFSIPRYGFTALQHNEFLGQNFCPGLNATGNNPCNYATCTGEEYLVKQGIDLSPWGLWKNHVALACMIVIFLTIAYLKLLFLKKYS
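Times: 10 min at 25 °C | Test system: Two drug-resistant human cell lines, ABCG2 and ABCB1 | Quantity: 3 million cells/mL final, two lines in 1:1 ratio | Signal: Flow cytometry, 530 nm JC-1 signal | Dosing: Compound at 6.6 µM | Controls: Nicardipine and DMSO wells | Reagent: JC-1 as fluorescent efflux pump substrate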
bCat nuc transl = beta-catenin nuclear translocation modulation; HeLa beta-catenin nuclear translocation, immunofluorescence imaging; nuclear translocation activity, % at 5 µM; 190,000 compounds, 0.3% hits; AID 1665;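 active = nuclear translocation activity above 50% at 5 µM, with a well cell count of 50 or more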;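 note: per-cell ratio of nuclear to cytoplasmic median beta-catenin stain intensity; plate controls were DMSO negative control for no effect and GSK-3 inhibitor IX positive control for full effect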
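assay system = human HeLa cells, endogenous beta-catenin | times = compound treatment 24 h, 37°C, 5% CO2 | detection = Anti-beta-catenin immunofluorescence on PFA-fixed, Triton-permeabilized cells, DAPI nuclei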
Autophagy HCS = autophagy modulation, high-content screen | MEF GFP-LC3 puncta imaging; test concentration mostly 10 µM | calls only at 10 µM (by protocol) | 190,000 compounds, 0.98% hits | AID 463193;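 active = percentage of spot-positive cells more than 3 SD above its plate mean, without a fluorescence outlier flag or 80% toxicity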;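 note: spot-positive cell cutoff set from DMSO-treated cells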
Arbovirus inh = blocks arbovirus infection | 200,000 compounds, 0.37% hits | arbovirus infection cell-based antiviral screen | AID 1251 | inhibition, % at 10 µM; in the data active = inhibition above about 30%
Numbers without * were called inactive; i = inactive; . = no result shown; + = active, no number. An excerpt weighted towards active compounds, which were near 2.1% of everything screened.

SMILES | MT stabilize HCS | ABCB1 inh | ABCG2 block | bCat nuc transl | Autophagy HCS | Arbovirus inh
CCOC(=O)c1[nH]ncc1CN1CCCC(C(=O)c2ccc(SC)cc2)C1 (stereo not given) | 3.8 | 1.1 | 1.4 | -1.2 | i | 2.6
O=C(c1ccco1)N1CCN(C(=O)N2CCCCC2)CC1 | 2.8 | 0.0 | 0.0 | 0.4 | i | -2.9
O=C(Nc1cccnc1)c1ccc(-c2ccc(Cl)cc2)o1 | 1.6 | -1.8 | 3.4 | -1.3 | + | -13.9
COc1ccc(S(=O)(=O)N2CCOC2CNC(=O)C(=O)NCCc2ccc(OC)c(OC)c2)cc1 (stereo not given) | 2.9 | -0.2 | 1.4 | -5.9 | + | 3.6
COc1cc(/C=C/C(=O)OCC(=O)Nc2sc3c(c2C#N)CCC(C)C3)ccc1OCC#N (stereo not given) | 3.9 | -2.5 | -12.4 | 1.1 | i | -7.5
COc1ccc(-c2cc(-c3ccc(OC)cc3)nc(-c3ccc4c(c3)NC(=O)CO4)c2)cc1 | 3.4 | 0.0 | 1.0 | -2.7 | + | -5.8
COc1ccc(Cl)cc1S(=O)(=O)n1cnc2ccccc21 | 26.4* | 0.5 | 3.0 | 1.7 | i | 6.8
O=C(c1cccc(S(=O)(=O)N2CCCC2)c1)N1CCN(c2ccccc2)CC1 | 17.8* | 1.0 | 2.9 | . | i | -19.7
Cc1c(C(=O)Nc2ccc(Cl)cc2)c2ccccn2c1C(=O)c1ccc(F)cc1 | 2.3 | 1.8 | 13.4 | . | + | -0.2
CC(=O)N1/C(=C/c2ccc(N(C)C)cc2)C(=O)c2ccccc21 | 19.5* | 0.8 | 8.6 | 1.8 | i | -33.6
C#CCSc1nnc(CSc2nc3ccccc3s2)n1-c1ccccc1 | 2.8 | 1.1 | 2.3 | -2.2 | i | -7.3
Nc1nc(-c2ccccc2)cc(N2CCCCC2)n1 | 13.9* | 0.0 | 3.3 | 56.0* | i | -8.8
C=C1C(=O)[C@@]23[C@H](O)C[C@@H]4C(C)(C)CC[C@H](O)[C@]4(C)[C@@H]2C[C@H](O)[C@@H]1[C@H]3O | 5.0 | 0.3 | 0.3 | . | i | -24.2
CCOC(=O)c1c(C)[nH]c(C(=O)OCC(=O)Nc2cc(C)c(Cl)cc2OC)c1C | 2.4 | 0.2 | 0.3 | -1.2 | + | -20.3
Cc1ccnc(NC(=O)c2ccccc2NC(=O)C(C)(C)C)c1 | 44.3* | 0.1 | 1.0 | -1.1 | i | -18.0
O=C(NC1CCCC1)C(c1ccc(F)cc1)N(Cc1ccc(Cl)cc1)C(=O)CCl (stereo not given) | 1.3 | . | 3.1 | -1.1 | + | -1.7
COC(=O)Oc1ccc(/C=C/C(=O)OC(C)C)cc1OC(=O)OC | 5.5 | 0.0 | 0.0 | 5.4 | i | -28.0
COC(=O)c1ccsc1NC(=O)C1COc2ccccc2O1 (stereo not given) | 5.6 | 0.1 | 0.5 | . | i | 31.5*
Cc1ccc(/C=c2/sc3nnc(-c4ccccc4Cl)n3c2=O)o1 | 2.9 | 1.8 | 57.7 | -0.7 | i | 0.8
O=C(Nc1nc(-c2ccc(-c3ccccc3)cc2)cs1)C1CCCO1 (stereo not given) | 42.1* | 0.2 | 6.4 | . | i | 7.4
O=C1NC(c2ccc3c(c2)OCO3)Oc2ccccc21 (stereo not given) | 1.8 | -3.4 | 0.7 | -4.1 | i | 9.5
O=C(O)c1cccc(N/N=C/c2ccc(-c3ccccc3)cc2)c1 | 2.6 | -1.8 | -6.7 | -0.4 | i | 3.8
Cc1nn2c(=O)cc(COC(=O)c3ccc(S(=O)(=O)N4CCCCC4)cc3)nc2s1 | 15.4* | 0.8 | 2.9 | . | i | -0.1
Fc1ccc(Br)cc1C1C=C(c2ccc(Br)s2)Nc2ncnn21 (stereo not given) | 6.0 | 0.7 | 4.5 | 50.3* | i | 36.7*
CN(Cc1cn(C)nc1-c1cccc(Cl)c1)CC1CCCCO1 (stereo not given) | 3.9 | 0.3 | 0.8 | -0.2 | i | -2.1
SMILES | MT stabilize HCS | ABCB1 inh | ABCG2 block | bCat nuc transl | Autophagy HCS | Arbovirus inh
N#Cc1cn(-c2ccccc2)nc1C(=O)c1ccccc1 | 2.0 | 0.8 | 6.1 | 62.5* | i | -6.3
O=c1[nH]c(/C=C2\C=Nc3ccccc32)c(O)n1Cc1ccccc1F | 2.2 | -0.1 | 0.4 | 0.9 | + | 4.1
Cc1cc2c(cc(C(=O)OCC(=O)NCc3ccco3)n2C)s1 | 50.9* | 0.1 | 1.8 | 43.9 | i | -14.8
CCc1ccccc1NC(=O)C(CC)Sc1nc2cc3c(cc2c(=O)n1Cc1ccco1)OCO3 (stereo not given) | 2.8 | 0.7 | 3.9 | -0.1 | i | -0.8
Cc1ccc(CSc2nnc(-c3cccnc3)n2N)cc1 | 3.0 | 0.0 | 0.3 | 0.1 | i | -1.5
CCOC(=O)Nc1ccc2c(c1)N(C(=O)C(C)N1CCCC1)c1ccccc1CC2 (stereo not given) | 1.6 | 1.3 | 2.1 | . | i | -12.9
COC(=O)c1cn(NC(=O)C2CCCO2)c(=O)c2ccccc12 (stereo not given) | 2.2 | 0.0 | -0.6 | 4.4 | + | -0.8
CCOc1ccc(S(=O)(=O)N2c3ccccc3CC2C)cc1 (stereo not given) | 16.7* | 0.4 | 2.8 | 162.6* | + | -4.9
O=C(NCC1CCCO1)c1cccc(Br)c1 (stereo not given) | 2.2 | 0.1 | 1.4 | -0.7 | i | 3.5
CC(=O)n1cc(C(C[N+](=O)[O-])SCCN)c2ccccc21 (stereo not given) | 25.9* | -0.4 | -1.1 | 16.4 | i | -5.0
Cc1cc(C)n(CCC(=O)N/N=C/c2c(O)ccc3ccccc23)n1 | . | . | . | 1.5 | . | .
O=C(CCN1C(=O)C2CCCCC2C1=O)Nc1ccc(F)c(F)c1F (stereo not given) | 2.9 | 0.6 | 2.4 | -3.3 | + | 3.6
CCCCn1c(NCc2ccccc2O)nc2ccccc21 | 2.1 | 0.6 | 4.8 | -1.7 | . | 10.5
Cc1ccc2[nH]c(C)cc(=S)c2c1 | 23.1* | -0.1 | 4.5 | 1.9 | i | -3.6
COc1ccc(/C(C)=N/OC/C(O)=C(\C#N)c2nc3ccccc3[nH]2)c(OC)c1 | 1.9 | 0.2 | 24.4 | -3.2 | i | 1.2
CNC(=O)NC(=O)C(C)OC(=O)CCCSc1nc2ccccc2s1 (stereo not given) | 2.4 | 0.1 | 6.9 | . | i | 5.5
O=C(c1cc(COc2ccc(F)cc2Cl)on1)N1CCCC(c2ccccc2)C1 (stereo not given) | 1.8 | 1.7 | 5.6 | -0.6 | + | -9.6
Cc1[nH]c2ccccc2c1SCC(=O)N1CCOCC1 | 1.8 | 0.6 | 2.2 | -0.1 | i | 7.7
CC(C)(C)n1nnnc1C(c1ccc(F)cc1)N(Cc1ccc(F)cc1)Cc1ccco1 (stereo not given) | 3.6 | 0.6 | 1.9 | -0.5 | i | -14.2
CCOc1ccc(N=C2NC(=O)S/C2=C\c2ccc(OC)cc2)cc1 | 1.3 | 0.1 | 0.7 | 1.2 | + | 2.5
COc1ccc(C)cc1NC(=O)C1COc2ccccc2O1 (stereo not given) | 2.0 | 0.4 | 2.3 | 2.3 | i | 49.7*
COc1ccc2nc(SCC(=O)Nc3ccc4sc(C)nc4c3)c(C#N)cc2c1 | 9.1 | 0.7 | 1.6 | -0.6 | + | -11.6
CC(CC(=O)Nc1cc([N+](=O)[O-])ccc1Cl)c1ccccc1 (stereo not given) | 0.8 | 0.5 | 3.3 | 0.1 | i | 14.8
